Results taken from the RNAGym collection of RNA variant scans (doi:10.1126/science.aae0568).
Variants at the floor of the assay were thinned out.

B1: tRNA (parent)
chain: GUUCCGUUGGCGUAAUGGUAACGCGUCUCCCUCCUAAGGAGAAGACUGCGGGUUCGAGUCCCGUACGGAACG

Variants of: B1
Assay: yeast fitness relative to wild type (ratio to wild type); higher = fitter; tRNA-Arg(CCU), competitive growth, 37 C, YPD
Procedure, shortened: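 Changes in genotype frequencies gave Darwinian fitness relative to wild type. Frequencies were read by 100-nucleotide paired-end sequencing of gene amplicons before and after pooled Saccharomyces cerevisiae strains, carrying tRNA-Arg(CCU) gene variants at the native locus, were competed in YPD at 37°C for 24 hours in six replicates. A genotype was kept only with ≥ 100 starting reads, and estimates < 0.5 were set to 0.5.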

Variant	yeast fitness
C4G A14C C30U A40U C49U	0.504
C4G A21G A45U C49U U64A	0.556
C4G A40U A45U U47C	≤ 0.5
C4A U64G	0.641
C4A U64C	0.923
C4G A42G A45U	0.67
C4A G39C G41C	≤ 0.5
C4A G12C U19C C24G A43U U54C C61A	≤ 0.5
C4A G18C C29A C31A A57G	≤ 0.5
C4G A14C G25C	0.8
C4G A20U A57U C66U	≤ 0.5
C4A G18C C61U	≤ 0.5
C4G A40G G48A G56C	≤ 0.5
C4A G44C	0.742
C4A U28A C30A C49G A70C	≤ 0.5
C4G A20G C27G C29G C55A A57U A69U	0.629
C4A U7A U8G A45C	≤ 0.5
C4G A14G G44C U47A	≤ 0.5
C4G A15G G23A C34G	0.538
C4G A40C C49G C55G A69U	≤ 0.5
C4G A15G G23A C34G G68A	≤ 0.5
C4A G25A A40C A65C	≤ 0.5
C4G A14G C33U	≤ 0.5
C4A U28A C31G A40U A65U G68C	≤ 0.5

Variant	yeast fitness
C4G A15C C29G G48A	≤ 0.5
C4G A14G A69U	0.52
C4G A14G A69C	0.508
C4A G52C C66U	≤ 0.5
C4G A21G U28A A69U	≤ 0.5
C4G A20U G67A	≤ 0.5
C4G A20C	0.8
C4G A20G	0.966
C4G A20U	0.659
C4A U13C U32G	0.571
C4A U35C G48C C55U G56A C62U	≤ 0.5
C4A G17A G41A C66U	0.508
C4G A14C C30U A40U G52C G67A	≤ 0.5
C4A U13A C30A U32C C61G G68C	≤ 0.5
C4A G25A C29A A37G G50C U59A	≤ 0.5
C4A G10C G58A	0.713
C4G A14U C30U G48C	≤ 0.5
C4G A14U C34U	0.591
C4G A43C C61A	0.551
C4G A14U C66U	≤ 0.5
C4A U13A G18A G52A C55G	≤ 0.5
C4A G10A G23A C55G C60A	≤ 0.5
C4A U8C G58A	≤ 0.5
C4A G10A G23A U28C C55G C60A	≤ 0.5

Variant	yeast fitness
C4A G17C A36U G39A A42C G50U G63A	0.589
C4A U8A G12C U19C C30U U47A A65U	≤ 0.5
C4A G12C U19C C22U C24G A43U C61A	≤ 0.5
C4A G25C C61G	0.711
C4G A14G A37U G38A A70U	0.628
C4A G23A C33G G63C A65U	≤ 0.5
C4G A21U C33U A42G A57U	0.683
C4G A20G G39A A45C	≤ 0.5
C4G A37G G51A A57G	0.523
C4A G17C G51C G58A	≤ 0.5
C4A U7A A14G G17C C61U	0.543
C4A G23C C61A C62U C66U	≤ 0.5
C4A G18C C24U C29U C34A	0.592
C4G A20U G41A A57C	≤ 0.5
C4G A20C C30A C31G C34A A37G C49A A57C G63A	≤ 0.5
C4A U16G C22U G23U A42C G50C G63C G68C	0.604
C4G A15G A37U A40C G48A G50C	0.515
C4G A21U C49U G56C	≤ 0.5
C4A G18C C29A C31A C66U	≤ 0.5
C4G A36G G48A	0.533
C4A G39C G51A	≤ 0.5
C4A U32C G67A	0.655
C4A G17A G51A C60G A70U	≤ 0.5
C4G A20U C29G C31A G38A	≤ 0.5

Variant	yeast fitness
C4G A21C C22U C61U	≤ 0.5
C4A U8C U19A C27U G38C C55U	≤ 0.5
C4G A37U G51A G52C U59C	≤ 0.5
C4A G44A C46U U53C C62U	≤ 0.5
C4G A40G A45U	≤ 0.5
C4A G52C	0.661
C4G A15U G56C U59A	≤ 0.5
C4G A21G	0.997
C4G A21U	0.696
C4A U13G A40G A45U U47A	≤ 0.5
C4A U19A	0.854
C4A U19G	0.742
C4A U19A A69C	0.602
C4A U19G A45G C46U	≤ 0.5
C4A U47G	0.686
C4A U47A	0.857
C4A U32C G68C	0.867
C4A U13A A21G G58C G68A	0.607
C4A U8A G17C C31U	0.558
C4A U32C C46G	0.599
C4A U32C C33U C49G	≤ 0.5
C4A G38A	0.805
C4G A43C A45G	0.629
C4A G10A U28A C55G	≤ 0.5

Variant	yeast fitness
C4A U32A	0.876
C4A U28A	0.761
C4G A21G A45U C49U C60A	≤ 0.5
C4G A21C C49A A65G	≤ 0.5
C4A G18A G44C C46U C49U G67A A70U	≤ 0.5
C4A U16A U32C C62U A70U	≤ 0.5
C4G A20G C27A C46U A65U	≤ 0.5
C4G A40U A42C A57G C62G	≤ 0.5
C4A U16C G17A	0.567
C4A U7A C31A	0.678
C4G A20G A70C	0.758
C4A G48A A65C	0.618
C4G A20U G25A	≤ 0.5
C4A U16C C27G A42G U53A	≤ 0.5
C4A G67U A69G	0.751
C4G A21G A36U U59A	0.502
C4A G23A G25C G51A	0.607
C4A G25A A45U	0.593
C4A G44C A57C	≤ 0.5
C4G A36G U59C	0.667
C4A G18A G44C C46U C49U	≤ 0.5
C4G A20U A43C G50A	≤ 0.5
C4A G48A	0.964
C4A G23A C24G	≤ 0.5

Variant	yeast fitness
C4A U16G	0.651
C4A U13A A14C A43U	0.601
C4A U16C G17A C62A	≤ 0.5
C4G A20U C61G	≤ 0.5
C4A G18C C29A C31A A70C	≤ 0.5
C4G A14C U47C	≤ 0.5
C4A U7C A15G C30A A57C	≤ 0.5
C4G A42C	0.78
C4G A42G	0.897
C4A U35C	0.834
C4A G17A G41A A57C	≤ 0.5
C4G A15U A21G G56A	0.626
C4A U7C A36G G41A C49A G67U	≤ 0.5
C4A U35C C66A	≤ 0.5
C4G A36U C60G	0.655
C4A U13C C30U A40G C55A G63C A65C	≤ 0.5
C4A G18A A20C U26G C27U C49U	≤ 0.5
C4A U16G C22U G23U A42C G50C C66U	≤ 0.5
C4A U16C G17A A40C A43U U47A C60A	≤ 0.5
C4A U8A C24U G44A A70C	≤ 0.5
C4A G56C C66U	≤ 0.5
C4A G17C G23C A45C A70G	≤ 0.5
C4A U32G A45G C49U A70U	≤ 0.5
C4A U8A C24U C55U G68C	≤ 0.5

Variant	yeast fitness
C4A G17C G23C U53A	≤ 0.5
C4A G48A C61U	0.661
C4G A20U C31G A65U	≤ 0.5
C4G A14U C60A	0.553
C4A G12A U16A G51A U54A	0.542
C4A U19G C31G A45C C46G	0.555
C4G A21G G67C	0.631
C4A G18A U59G	0.657
C4G A36U G58A	≤ 0.5
C4A U26G C66U	≤ 0.5
C4A G12C U13G C30U G58C	≤ 0.5
C4A U35A A37U	≤ 0.5
C4A G17C C31G A37C	0.748
C4A G25C	0.833
C4G A20U A57U	≤ 0.5
C4G A21G C24G C34U U53C C55G C62A	≤ 0.5
C4A U53C	0.691
C4A U13A	0.595
C4A U13G	0.619
C4A U47A C61U	0.545
C4A G23A C33G G58C	≤ 0.5
C4A G23C A65G	0.569
C4G A15C U28C C55G A57U	≤ 0.5
